For assay [1], the target named is Signal transducer and activator of transcription 3 (Homo sapiens) (UniProt P40763). Nature of the assay: Inhibition of STAT3 phosphorylation in human U937 cells at 10 uM after 24 hrs by Western blotting. To be noted: U-937. In kind it is cell-based. Summed up:
(§1)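 U937 cells at 5.0 × 10⁴ cells/mL treated 24 h and lysed with phosphatase and protease inhibitors. 60 µg protein per lane run on 10% SDS–PAGE. Western blots probed with rabbit anti-phospho-STAT3 and anti-STAT3 (1:1000), then HRP anti-rabbit (1:5000), with ECL detection.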

The target is the same in assay [2]. Nature of the assay: Inhibition of STAT3 phosphorylation in human U937 cells at 100 uM after 24 hrs by Western blotting. The class given is cell-based. To be noted: U-937. Summed up:
as §1

The test system of another assay is HL-60. Nature of the assay: Cytotoxicity against human HL60 cells after 72 hrs by WST-8 assay. The class given is functional, cell-based. To be noted: HL-60, 72 h. Summed up: (§2)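 Cells seeded at 5.0 × 10³ cells/100 µL/well in RPMI-1640 and exposed to compounds for 68 h. WST-8 was then added for a further 4 h. Formazan absorbance read at 450 nm (reference 655 nm). Percent inhibition calculated and IC50 read graphically from the curve.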
(In general: Tetrazolium assays rely on reduction of a dye to a coloured formazan, in cell work by metabolically active cells.)

The subject of assay [3] is U-937. Nature of the assay: Cell cycle arrest in human U937 cells assessed as reduction of cell population at G0/G1 phase at 100 nM after 24 hrs using propidium iodide staining by flow cytometry relative to control. The class given is functional. More on the design: scale not given: the % may be the effect or the level left. Summed up:
(§3)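 U937 cells at 5.0 × 10⁴ cells/mL treated 24 h, pelleted, fixed in ice-cold ethanol overnight at −20 °C, treated with DNase-free RNase (0.25 mg/mL) at 37 °C for 30 min, then stained with propidium iodide. DNA content read by flow cytometry, 20,000 cells per sample. G0/G1, S and G2/M fractions compared with untreated control.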

For assay [4], the system named is U-937. Nature of the assay: Cytotoxicity against human U937 cells after 72 hrs by WST-8 assay. To be noted: U-937, 72 h. In kind it is functional, cell-based. The method in brief:
as §2

Assay [5] deals with U-937. Nature of the assay: Cell cycle arrest in human U937 cells assessed as reduction of cell population at S phase at 100 nM after 24 hrs using propidium iodide staining by flow cytometry relative to control. In kind it is functional. More on the design: scale not given: the % may be the effect or the level left. Summed up:
as §3
A general note: A flow cytometer gives signals particle by particle.

Assay [6] concerns the target T1, LIM domain kinase 1/2 (Homo sapiens) (UniProt P53671+P53667). Nature of the assay: Inhibition of LIMK1/2 phosphorylation in human U937 cells at 0.1 to 100 nM after 24 hrs by Western blotting. To be noted: U-937. The class given is cell-based. Summed up:
(§4)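 U937 cells at 5.0 × 10⁴ cells/mL treated 24 h, then lysed with phosphatase and protease inhibitors. Equal protein loaded on SDS–PAGE. Blots probed 1 h with rabbit antibodies (1:1000) to phospho-cofilin, phospho-LIMK1/2, cofilin and β-actin in T-TBS. Detection with HRP anti-rabbit (1:5000) and ECL.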
(In general: A western blot detects proteins with antibodies after separation by electrophoresis.)

Another assay addresses Cofilin-1 (Homo sapiens) (UniProt P23528). Nature of the assay: Inhibition of cofilin phosphorylation in human U937 cells after 24 hrs by Western blotting. In kind it is cell-based. To be noted: U-937. The method in brief: as §4
The test system of assay [7] is HT-1080. Nature of the assay: Cytotoxicity against human HT1080 cells after 72 hrs by WST-8 assay. In kind it is functional, cell-based. To be noted: HT-1080, 72 h. The method in brief: as §2
Assay [8] has as its system U-937. Nature of the assay: Cell cycle arrest in human U937 cells assessed as increase of cell population at G2/M phase at 100 nM after 24 hrs using propidium iodide staining by flow cytometry relative to control. The class given is functional. Summed up:
as §3

Assay [9] concerns HT-1080. Nature of the assay: Decrease of F to G actin ratio in human HT1080 cells at 100 nM after 24 hrs. The class given is functional, cell-based. Summed up:
(§5)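 HT1080 cells seeded at 1.0 × 10⁴ cells/100 µL/well and treated 24 h at 37 °C. Cells fixed in 4% formaldehyde, permeabilized with cold methanol and blocked. F-actin stained with Alexa 350 phalloidin and G-actin with Alexa 488 DNase I, each 15 min at rt in the dark. Fluorescence read at ex 355/em 405 and ex 480/em 520 nm. Results are mean of n = 4; Dunnett's test against control.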

Assay [10] concerns HT-1080. Nature of the assay: Decrease of F to G actin ratio in human HT1080 cells at 1000 nM after 24 hrs. In kind it is functional, cell-based. Summed up: as §5
The target in assay [11] is T1, LIM domain kinase 1/2 (Homo sapiens). Nature of the assay: Inhibition of LIMK1/2 phosphorylation in human U937 cells at 0.1 to 1000 nM after 24 hrs by Western blotting. To be noted: U-937. The class given is cell-based. The method in brief:
as §4

The source made the active and inactive calls. No cut-off for these calls is given here.

Chain of Signal transducer and activator of transcription 3 (Homo sapiens) (P40763 whole entry): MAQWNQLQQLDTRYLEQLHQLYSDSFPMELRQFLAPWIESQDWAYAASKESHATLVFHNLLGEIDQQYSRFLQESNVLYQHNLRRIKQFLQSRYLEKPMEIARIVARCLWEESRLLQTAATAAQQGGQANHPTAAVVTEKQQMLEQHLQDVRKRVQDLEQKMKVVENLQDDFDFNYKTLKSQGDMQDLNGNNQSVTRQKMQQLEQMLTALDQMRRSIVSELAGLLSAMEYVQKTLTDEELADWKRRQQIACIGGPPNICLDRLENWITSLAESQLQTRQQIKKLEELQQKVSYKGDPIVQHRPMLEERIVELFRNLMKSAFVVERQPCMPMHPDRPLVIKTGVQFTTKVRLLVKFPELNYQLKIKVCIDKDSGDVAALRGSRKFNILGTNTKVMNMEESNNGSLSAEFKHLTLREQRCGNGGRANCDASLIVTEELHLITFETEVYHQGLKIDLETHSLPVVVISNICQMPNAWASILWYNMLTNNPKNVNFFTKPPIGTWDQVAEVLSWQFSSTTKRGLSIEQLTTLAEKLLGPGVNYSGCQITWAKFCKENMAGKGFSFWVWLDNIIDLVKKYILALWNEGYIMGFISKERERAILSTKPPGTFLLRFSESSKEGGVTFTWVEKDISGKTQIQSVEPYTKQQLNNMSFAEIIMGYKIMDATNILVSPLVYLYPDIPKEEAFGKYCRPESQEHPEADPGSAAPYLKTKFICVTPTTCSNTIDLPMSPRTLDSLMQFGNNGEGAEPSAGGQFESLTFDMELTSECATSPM
T1 sequence (P53667 whole entry, looked up, the tested form may be a part): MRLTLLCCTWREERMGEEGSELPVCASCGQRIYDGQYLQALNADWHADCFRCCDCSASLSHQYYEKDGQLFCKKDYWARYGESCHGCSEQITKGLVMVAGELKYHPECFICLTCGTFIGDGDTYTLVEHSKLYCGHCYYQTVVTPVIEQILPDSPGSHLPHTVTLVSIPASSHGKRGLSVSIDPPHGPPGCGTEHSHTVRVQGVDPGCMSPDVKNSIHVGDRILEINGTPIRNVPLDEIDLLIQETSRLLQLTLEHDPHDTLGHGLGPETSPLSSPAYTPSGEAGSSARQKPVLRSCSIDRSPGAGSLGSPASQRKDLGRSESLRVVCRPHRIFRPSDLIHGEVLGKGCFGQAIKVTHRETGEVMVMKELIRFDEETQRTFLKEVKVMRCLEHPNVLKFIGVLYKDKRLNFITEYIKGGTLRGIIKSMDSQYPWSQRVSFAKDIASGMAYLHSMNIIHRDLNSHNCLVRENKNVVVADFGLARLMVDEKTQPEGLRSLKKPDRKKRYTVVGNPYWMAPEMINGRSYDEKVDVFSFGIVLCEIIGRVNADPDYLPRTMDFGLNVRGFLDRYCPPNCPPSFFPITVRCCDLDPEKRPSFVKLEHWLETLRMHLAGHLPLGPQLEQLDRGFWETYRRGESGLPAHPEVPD
T1 sequence (P53671 whole entry, looked up, the tested form may be a part): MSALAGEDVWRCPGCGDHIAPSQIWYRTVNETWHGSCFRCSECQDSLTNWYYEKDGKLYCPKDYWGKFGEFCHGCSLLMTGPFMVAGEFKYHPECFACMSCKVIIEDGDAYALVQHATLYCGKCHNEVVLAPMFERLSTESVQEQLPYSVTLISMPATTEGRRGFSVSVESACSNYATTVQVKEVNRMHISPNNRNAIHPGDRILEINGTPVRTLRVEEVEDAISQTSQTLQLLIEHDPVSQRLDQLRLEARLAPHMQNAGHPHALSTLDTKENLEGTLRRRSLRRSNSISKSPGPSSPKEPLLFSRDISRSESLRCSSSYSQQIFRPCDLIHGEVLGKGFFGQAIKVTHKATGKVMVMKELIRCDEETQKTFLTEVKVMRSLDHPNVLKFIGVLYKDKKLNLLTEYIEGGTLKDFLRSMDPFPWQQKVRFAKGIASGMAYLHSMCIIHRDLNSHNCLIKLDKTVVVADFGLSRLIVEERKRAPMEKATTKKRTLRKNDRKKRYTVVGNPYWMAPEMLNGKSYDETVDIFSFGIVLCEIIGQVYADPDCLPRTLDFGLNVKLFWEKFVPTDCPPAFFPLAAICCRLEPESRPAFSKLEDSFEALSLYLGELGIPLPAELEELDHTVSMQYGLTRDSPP
Chain of Cofilin-1 (Homo sapiens) (P23528 whole entry): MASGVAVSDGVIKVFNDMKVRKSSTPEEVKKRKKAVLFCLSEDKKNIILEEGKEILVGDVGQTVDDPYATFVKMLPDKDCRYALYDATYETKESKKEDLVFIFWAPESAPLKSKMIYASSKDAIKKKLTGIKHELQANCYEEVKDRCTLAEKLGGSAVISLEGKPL

Turning to `CC(=O)OC(C)(C)/C=C/C(=O)[C@](C)(O)[C@H]1[C@H](O)C[C@@]2(C)[C@@H]3CC=C4[C@H](C[C@H](O)C(=O)C4(C)C)[C@]3(C)C(=O)C[C@]12C`, the result in assay [1] was inactive. Also, the outcome in assay [2] was Active.

For the compound `CC(=O)OC(C)(C)/C=C/C(=O)[C@](C)(O)[C@H]1[C@H](O)C[C@@]2(C)[C@@H]3CC=C4[C@@H](C=C(O)C(=O)C4(C)C)[C@]3(C)C(=O)C[C@]12C` [CUCURBITACIN E], the IC50 amounted to 18 nM in the assay with HL-60, 16 nM in the assay with U-937 [4] and 40 nM in the assay with HT-1080 [7]. Besides, the Activity is 37.7% in the assay on U-937 [3], 28.1% with U-937 [5], “Dose-dependent effect” at Cofilin-1 (Homo sapiens) and 34.2% in the assay on U-937 [8]. The outcome in [1] and in assay [6] was inactive. Also, the outcome in the assay with HT-1080 [9] was Active.

As to `CC(C)(O)/C=C/C(=O)[C@](C)(O)[C@H]1[C@H](O)C[C@@]2(C)[C@@H]3CC=C4[C@@H](C=C(O)C(=O)C4(C)C)[C@]3(C)C(=O)C[C@]12C` [CUCURBITACIN I], in the assay on HT-1080 [10], the result was Active. The result in assay [6] and in assay [11] was inactive. Besides, at Cofilin-1 (Homo sapiens), the Activity result was “Dose-dependent effect”.

One may read the IC50 as the point on the concentration scale where inhibition reaches its midpoint.

For the origin of these results see ChEMBL document CHEMBL1157892, “Cucurbitacin E as a new inhibitor of cofilin phosphorylation in human leukemia U937 cells” (Bioorg Med Chem Lett, 2010).
